Columns and labels:
Cavia porcellus [1] = experiment: In vivo activity for protection against PAF acether induced thrombocytopenia in guinea pig after 5 min of intravenous administration (1 mg/kg); assay type: functional
Outline: (§1)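 Male Hartley guinea pigs (450-500 g), urethane 1.25 g/kg ip, pancuronium 2 mg/kg, ventilated (50 strokes/min, 10 mL/kg). Antagonist iv 5 min before PAF 100 ng/kg iv. Konzett-Rossler lung inflation resistance vs control group; platelet counts from carotid blood 1 min before and after PAF. Percent inhibition per dose.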

Cavia porcellus [2] = experiment: In vivo activity for protection against PAF acether induced thrombocytopenia in guinea pig after 5 min of intravenous administration (2 mg/kg); assay type: functional; outline: as §1
Cavia porcellus [3] = experiment: In vivo activity for protection against PAF acether induced bronchoconstriction in guinea pig after 5 min of intravenous administration (0.5 mg/kg); assay type: functional; outline: as §1
Cavia porcellus [4] = experiment: In vivo activity for protection against PAF acether induced bronchoconstriction in guinea pig after 5 min of intravenous administration (1 mg/kg); assay type: functional; outline: as §1
Cavia porcellus [5] = experiment: In vivo activity for protection against PAF acether induced bronchoconstriction in guinea pig after 5 min of intravenous administration (2 mg/kg); assay type: functional; outline: as §1
Cavia porcellus [6] = experiment: In vivo activity for protection against acetylcholine induced bronchoconstriction in guinea pig after 5 min of intravenous administration (1 mg/kg); assay type: functional
Cavia porcellus [7] = experiment: In vivo activity for protection against acetylcholine induced bronchoconstriction in guinea pig after 5 min of intravenous administration (2 mg/kg); assay type: functional
Cavia porcellus [8] = experiment: In vivo activity for protection against histamine induced bronchoconstriction in guinea pig after 5 min of intravenous administration (1 mg/kg); assay type: functional
Cavia porcellus [9] = experiment: In vivo activity for protection against histamine induced bronchoconstriction in guinea pig after 5 min of intravenous administration (2 mg/kg); assay type: functional
Oryctolagus cuniculus [10] = experiment: […] antagonistic activity against platelet aggregation; assay type: functional
Oryctolagus cuniculus [11] = experiment: […] antagonistic activity against PAF induced platelet aggregation (5 x 10e-8 M ); assay type: functional
Outline: (§2)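 Rabbit PRP (male New Zealand, citrated cardiac-puncture blood, 300g 10 min; 300 000 per µL). Antagonist added to stirred PRP 2 min before PAF (5×10⁻⁸ M), collagen (40 µg/mL) or arachidonic acid (2×10⁻⁴ M). Born turbidimetric aggregometry; inhibition vs control aggregation; IC50 from dose-response curves. Compounds dissolved in ethanol 10 mg/mL stock, diluted in saline.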

Oryctolagus cuniculus [12] = experiment: […] antagonistic activity against collagen induced platelet aggregation (40 ug/mL); assay type: functional; outline: as §2
Oryctolagus cuniculus [13] = experiment: […] antagonistic activity against arachidonic-acid induced platelet aggregation (2*10e-4 M); assay type: functional; outline: as §2
Rattus norvegicus [14] = experiment: In vivo activity for protection against PAF acether induced hypotension in rat after 5 mins of intravenous administration (1 mg/kg); assay type: functional
Outline: (§3)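 Male Sprague-Dawley rats (280-300 g), pentobarbital 50 mg/kg ip; jugular iv dosing, carotid arterial pressure by transducer. Control response to PAF 0.3 µg/kg iv, then antagonist; PAF 0.3 µg/kg re-injected and hypotension recorded. One antagonist dose per rat; percent inhibition per dose.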

Rattus norvegicus [15] = experiment: In vivo activity for protection against PAF acether induced hypotension in rat after 5 mins of intravenous administration (2 mg/kg); assay type: functional; outline: as §3
Rattus norvegicus [16] = experiment: In vivo activity for protection against acetylcholine induced hypotension in rat after 5 mins of intravenous administration (1 mg/kg); assay type: functional
Outline: (§4)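 Male Sprague-Dawley rats (280-300 g), pentobarbital 50 mg/kg ip; jugular iv dosing, carotid pressure recorded. Same protocol as the PAF challenge but using acetylcholine 1 µg/kg iv as agonist: control response, antagonist, then re-challenge. One antagonist dose per rat; percent inhibition per dose.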

Rattus norvegicus [17] = experiment: In vivo activity for protection against acetylcholine induced hypotension in rat after 5 mins of intravenous administration (2 mg/kg); assay type: functional; outline: as §4
Oryctolagus cuniculus [18] = experiment: In vitro antiaggregation activity against PAF-acether induced platelet aggregation when administered at dose of 1 uM/Kg after 2 minutes; assay type: functional
Oryctolagus cuniculus [19] = species: Oryctolagus cuniculus; experiment: In vitro aggregant (agonist) activity inducing platelet aggregation
Cavia porcellus [20] = experiment: In vivo activity for protection against PAF-acether induced bronchoconstriction in guinea pig after 5 min of intravenous administration (0.5 mg/kg); assay type: functional; outline: as §1
Cavia porcellus [21] = experiment: In vivo activity for protection against PAF-acether induced bronchoconstriction in guinea pig after 5 min of intravenous administration (1 mg/kg); assay type: functional; outline: as §1
Cavia porcellus [22] = experiment: In vivo activity for protection against PAF-acether induced bronchoconstriction in guinea pig after 5 min of intravenous administration (2 mg/kg); assay type: functional; outline: as §1
Cavia porcellus [23] = experiment: In vivo activity for protection against PAF acether induced thrombocytopenia in guinea pig after 5 min of intravenous administration (0.5 mg/kg); assay type: functional; outline: as §1
Cavia porcellus [24] = experiment: In vivo activity for protection against acetylcholine induced bronchoconstriction in guinea pig after 5 min of intravenous administration (5 mg/kg); assay type: functional
Rattus norvegicus [25] = experiment: In vivo activity for protection against PAF acether induced hypotension in rat after 5 mins of intravenous administration (5 mg/kg); assay type: functional; outline: as §3
Rattus norvegicus [26] = experiment: In vivo activity for protection against acetylcholine induced hypotension in rat after 5 mins of intravenous administration (5 mg/kg); assay type: functional; outline: as §4
Cavia porcellus [27] = experiment: In vivo activity for protection against acetylcholine-induced bronchoconstriction in guinea pig after 5 min of intravenous administration (1 mg/kg); assay type: functional
Cavia porcellus [28] = experiment: In vivo activity for protection against acetylcholine-induced bronchoconstriction in guinea pig after 5 min of intravenous administration (2 mg/kg); assay type: functional
Oryctolagus cuniculus [29] = experiment: […] antagonistic activity against arachidonic-acid induced platelet aggregation at a concentration of 2*10e-4 M; assay type: functional; outline: as §2
Oryctolagus cuniculus [30] = experiment: […] antagonistic activity against collagen induced platelet aggregation at a concentration of 40 ug/mL; assay type: functional; outline: as §2
Oryctolagus cuniculus [31] = experiment: […] antagonistic activity against PAF induced platelet aggregation at a concentration of 5 x 10e-8 M; assay type: functional; outline: as §2

Row | Compound | EC50 (Oryctolagus cuniculus [11]) | EC50 (Oryctolagus cuniculus [12]) | EC50 (Oryctolagus cuniculus [13]) | EC50 (Oryctolagus cuniculus [18]) | EC50 (Oryctolagus cuniculus [19]) | Protection (Cavia porcellus [1]) | Protection (Cavia porcellus [2]) | Protection (Cavia porcellus [4]) | Protection (Cavia porcellus [5]) | Protection (Cavia porcellus [6]) | Protection (Cavia porcellus [7]) | Protection (Cavia porcellus [8]) | Protection (Cavia porcellus [9]) | ED50 (Oryctolagus cuniculus [10]) | Protection (Rattus norvegicus [14]) | Protection (Rattus norvegicus [15]) | Protection (Rattus norvegicus [16]) | Protection (Rattus norvegicus [17]) | Protection (Cavia porcellus [20]) | Protection (Cavia porcellus [21]) | other results
1 | CCCCCCCCCCCCCCCCCCOCC(COC(=O)CCCC[N+](C)(C)C)OCC.[I-] (stereo unspecified) | 8 µM | 60 µM | > 100 µM | – | – | 24% | 55% | – | – | 0% | 9% | 0% | 0% | >100 µM | – | 20% | – | 17% | 69% | 77% | Protection (Cavia porcellus [22]): 73%
2 | CCCCCCCCCCCCCCCCCCOCC(COC(=O)CC[N+](C)(C)C)OC(C)=O (stereo unspecified) | – | – | – | 24 µM | > 100 µM | – | – | – | – | – | – | – | – | – | – | – | – | – | – | – | –
3 | CCCCCCCCCCCCCCCCCCNC(=O)OCC(COP(=O)([O-])OCC[n+]1ccsc1)OC (stereo unspecified) | 30.5 µM | 89 µM | – | – | – | 62% | 69% | 72% | 85% | – | – | – | – | >100 µM | 45% | – | 0% | – | – | – | Protection (Cavia porcellus [23]): 32%; Protection (Cavia porcellus [3]): 53%
4 | CCCCCCCCCCCCCCCCCCOCC(COC(=O)CCC[n+]1ccccc1)OCC.[Cl-] (stereo unspecified) | 1.5 µM | 100 µM | > 100 µM | – | – | 52% | 60% | – | – | 34% | 16% | 16% | 8% | >100 µM | 51% | 53% | 20% | 22% | 60% | 100% | –
5 | CCCCCCCCCCCCCCCCCCOC[C@H](COC(=O)CCCC[N+](C)(C)C)OC(C)=O.[I-] | – | – | – | – | – | 38% | 57% | – | – | – | – | 35% | 20% | >100 µM | 18% | 32% | 18% | 5% | 79% | 90% | Protection (Cavia porcellus [22]): 88%; Protection (Cavia porcellus [27]): 21%; Protection (Cavia porcellus [28]): 0%; EC50 (Oryctolagus cuniculus [29]): > 100 µM; EC50 (Oryctolagus cuniculus [30]): ~90 µM; EC50 (Oryctolagus cuniculus [31]): 20 µM

More lines, main results first:

Row | EC50 (Oryctolagus cuniculus [11]) | EC50 (Oryctolagus cuniculus [12]) | EC50 (Oryctolagus cuniculus [13]) | EC50 (Oryctolagus cuniculus [18]) | EC50 (Oryctolagus cuniculus [19]) | Compound | Protection (Cavia porcellus [1]) | Protection (Cavia porcellus [2]) | Protection (Cavia porcellus [4]) | Protection (Cavia porcellus [5]) | Protection (Cavia porcellus [6]) | Protection (Cavia porcellus [7]) | Protection (Cavia porcellus [8]) | Protection (Cavia porcellus [9]) | ED50 (Oryctolagus cuniculus [10]) | Protection (Rattus norvegicus [14]) | Protection (Rattus norvegicus [15]) | Protection (Rattus norvegicus [16]) | Protection (Rattus norvegicus [17]) | Protection (Cavia porcellus [20]) | Protection (Cavia porcellus [21]) | other results
6 | 11 µM | 84 µM | > 100 µM | – | – | CCCCCCCCCCCCCCCCCCOC[C@@H](COC(=O)CCCC[N+](C)(C)C)OC(C)=O.[I-] | 63% | 49% | 91% | 93% | 0% | 0% | 0% | 0% | >100 µM | 12% | 34% | 16% | 20% | – | – | Protection (Cavia porcellus [3]): 61%
7 | – | – | – | 18 µM | > 100 µM | CCCCCCCCCCCCCCCCCCOCC(COC(=O)CCCC[N+](C)(C)C)OC(C)=O (stereo unspecified) | – | – | – | – | – | – | – | – | – | – | – | – | – | – | – | –
8 | 13 µM | 70 µM | > 100 µM | – | – | CCCCCCCCCCCCCCCCCCNC(=O)OCC(COC(=O)CCCC[N+](C)(C)C)OC(C)=O.[I-] (stereo unspecified) | – | 38% | 88% | 90% | – | 79% | – | 17% | >100 µM | – | 46% | – | 63% | – | – | Protection (Cavia porcellus [24]): 80%; Protection (Rattus norvegicus [25]): 58%; Protection (Rattus norvegicus [26]): 74%
9 | – | – | – | 12 µM | > 100 µM | CCCCCCCCCCCCCCCCCCOCC(COC(=O)CCC[N+](C)(C)C)OC(C)=O (stereo unspecified) | – | – | – | – | – | – | – | – | – | – | – | – | – | – | – | –
